# Results published in ChEMBL document CHEMBL2203158, “Fluorescent derivatives of AC-42 to probe bitopic orthosteric/allosteric binding mechanisms on muscarinic M1 receptors” (J Med Chem, 2012).
# The source made the active and inactive calls. The rule behind the calls is not given here.
# Legend:
# [1] = target: T1, Muscarinic acetylcholine receptor M1 (Homo sapiens, UniProt P11229); format: cell-based, HEK293
# T1 sequence (P11229 whole entry): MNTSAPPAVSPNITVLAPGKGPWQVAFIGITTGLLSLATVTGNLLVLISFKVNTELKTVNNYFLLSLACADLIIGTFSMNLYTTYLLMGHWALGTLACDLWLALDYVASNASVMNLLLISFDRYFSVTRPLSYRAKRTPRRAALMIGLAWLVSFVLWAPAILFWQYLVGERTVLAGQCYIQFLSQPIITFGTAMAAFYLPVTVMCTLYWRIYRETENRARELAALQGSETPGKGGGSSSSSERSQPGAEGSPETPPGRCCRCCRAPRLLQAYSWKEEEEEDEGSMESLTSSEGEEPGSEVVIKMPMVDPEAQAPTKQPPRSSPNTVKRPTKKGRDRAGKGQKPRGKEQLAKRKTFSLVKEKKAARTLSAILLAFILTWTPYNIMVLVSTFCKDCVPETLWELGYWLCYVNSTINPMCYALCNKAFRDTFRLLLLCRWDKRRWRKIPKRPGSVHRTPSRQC
# [2] = target: T2, Muscarinic acetylcholine receptor M1 (Homo sapiens) (UniProt P11229); conditions: HEK293
# T2 sequence (whole entry): T1 sequence (P11229 whole entry)
# [3] = target: T2, Muscarinic acetylcholine receptor M1 (Homo sapiens); assay: Binding affinity to EGFP-fused human M1 receptor N-terminal truncated at 17 residues expressed in HEK293 cells assessed as maximal amplitude after 4 hrs by FRET assay; format: cell-based
# In short: (§1)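 EGFP emission was read at 510 nm; specific binding is atropine-sensitive fluorescence extinction. Kd, maximal FRET amplitude and Ki/Kx/α come from Hill or competitive/allosteric fits, mean ± SE, n≥3.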
# [4] = target: T1, Muscarinic acetylcholine receptor M1; assay: (§2) Antagonist activity at EGFP-fused human M1 receptor N-terminal truncated at 17 residues expressed in HEK293 cells assessed as inhibition of carbachol induced calcium response by fluorescence assay; format: functional, cell-based
# [5] = target: T2, Muscarinic acetylcholine receptor M1 (Homo sapiens); assay: as §2; format: functional, cell-based
# [6] = target: Muscarinic acetylcholine receptor M3 (Homo sapiens) (UniProt P20309); assay: Antagonist activity at human M3 receptor in HEK293 cells assessed as inhibition of 20 uM carbachol induced calcium response at 10 uM by fluorescence assay; format: functional, cell-based
# Sequence of Muscarinic acetylcholine receptor M3 (Homo sapiens) (P20309 whole entry, looked up): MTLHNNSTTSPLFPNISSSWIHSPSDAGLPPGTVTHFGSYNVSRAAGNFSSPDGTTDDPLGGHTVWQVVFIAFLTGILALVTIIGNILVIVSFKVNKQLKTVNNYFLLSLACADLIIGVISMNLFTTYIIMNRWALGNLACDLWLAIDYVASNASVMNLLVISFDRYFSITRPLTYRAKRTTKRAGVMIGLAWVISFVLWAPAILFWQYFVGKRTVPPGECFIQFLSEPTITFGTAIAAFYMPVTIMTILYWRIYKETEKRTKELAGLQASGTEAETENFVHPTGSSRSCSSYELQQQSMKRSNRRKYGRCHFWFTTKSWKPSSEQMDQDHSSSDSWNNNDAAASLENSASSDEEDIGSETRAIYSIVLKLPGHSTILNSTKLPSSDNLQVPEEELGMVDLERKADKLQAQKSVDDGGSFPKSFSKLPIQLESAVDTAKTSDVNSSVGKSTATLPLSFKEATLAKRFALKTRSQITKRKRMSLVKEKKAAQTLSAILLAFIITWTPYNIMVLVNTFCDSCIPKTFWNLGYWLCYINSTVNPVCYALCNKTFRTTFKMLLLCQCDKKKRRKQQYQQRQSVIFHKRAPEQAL
# In short: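 Nontransfected HEK cells (endogenous M3) loaded with 5 μM Indo-1 AM, 45 min, 37 °C, trypsin/EDTA harvested, suspended at 10⁶ cells/mL in Hepes buffer with 1 mg/mL BSA. Calcium read at 37 °C as 400 nm emission (338 nm excitation), peak normalized to 20 μM digitonin maximum.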
# [7] = target: T1, Muscarinic acetylcholine receptor M1; assay: Displacement of [3H]NMS from EGFP-fused human M1 receptor N-terminal truncated at 17 residues expressed in HEK293 cells after 22 hrs by liquid scintillation counting; format: cell-based
# [8] = target: T1, Muscarinic acetylcholine receptor M1; assay: Binding affinity to EGFP-fused human M1 receptor N-terminal truncated at 17 residues expressed in HEK293 cells after 4 hrs by FRET assay; format: cell-based
# In short: as §1
# [9] = target: T1, Muscarinic acetylcholine receptor M1; assay: Displacement of [3H]NMS from EGFP-fused human M1 receptor N-terminal truncated at 17 residues expressed in HEK293 cells assessed as reduction of [3H]NMS dissociation rate after 22 hrs by liquid scintillation counting; format: cell-based
# [10] = target: T2, Muscarinic acetylcholine receptor M1 (Homo sapiens); assay: Allosteric modulation of EGFP-fused human M1 receptor N-terminal truncated at 17 residues expressed in HEK293 cells after 4 hrs by FRET assay in presence of para-LRB-AC42; format: cell-based
# In short: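 EGFP emission was read at 510 nm with excitation at 470 nm. Specific signal was the difference from 20 μM atropine. Kx and α came from an allosteric model fit, with three or more independent runs done in duplicate.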
# [11] = target: T2, Muscarinic acetylcholine receptor M1 (Homo sapiens); assay: Partial agonist activity at EGFP-fused human M1 receptor N-terminal truncated at 17 residues expressed in HEK293 cells assessed as inhibition of carbachol induced calcium response at […] by fluorescence assay; format: functional, cell-based
# [12] = target: T2, Muscarinic acetylcholine receptor M1 (Homo sapiens); assay: Partial agonist activity at EGFP-fused human M1 receptor N-terminal truncated at 17 residues expressed in HEK293 cells assessed as inhibition of carbachol induced calcium response at 1 uM by fluorescence assay relative to control; format: functional, cell-based
# [13] = target: T2, Muscarinic acetylcholine receptor M1 (Homo sapiens); conditions: HEK293, 200 nM
# [14] = target: T1, Muscarinic acetylcholine receptor M1; assay: Partial agonist activity at human full length M1 receptor expressed in HEK293 cells assessed as induction of calcium response by fluorescence assay; format: functional, cell-based
# In short: (§3)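 Stably transfected HEK293 cells (hygromycin-selected) were loaded with 5 μM Indo-1 AM for 45 min at 37 °C, then suspended at 10⁶ cells/mL in Hepes buffer with BSA. […] EC50 and Emax are mean ± SD of two determinations.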
# [15] = target: T1, Muscarinic acetylcholine receptor M1; assay: Partial agonist activity at EGFP-fused human M1 receptor N-terminal truncated at 11 residues expressed in HEK293 cells assessed as induction of calcium response by fluorescence assay; format: functional, cell-based
# In short: as §3
# [16] = target: T1, Muscarinic acetylcholine receptor M1; assay: Partial agonist activity at EGFP-fused human full length M1 receptor expressed in HEK293 cells assessed as induction of calcium response by fluorescence assay; format: functional, cell-based
# In short: as §3
# [17] = target: T1, Muscarinic acetylcholine receptor M1; assay: Partial agonist activity at EGFP-fused human M1 receptor N-terminal truncated at 17 residues expressed in HEK293 cells assessed as induction of calcium response by fluorescence assay; format: functional, cell-based
# In short: as §3
# [18] = target: T2, Muscarinic acetylcholine receptor M1 (Homo sapiens); conditions: HEK293, 10 uM
# [19] = target: T2, Muscarinic acetylcholine receptor M1 (Homo sapiens); conditions: HEK293, 10 uM; remark: listed apart in the source
smiles,measurement,setting,value
COc1cc2c(cc1OC)[C@@]13CCN4CC5=CCO[C@H]6CC(=O)N2[C@H]1[C@H]6[C@H]5C[C@H]43 [BRUCINE],Ki,[1],44.7 µM
same,pKx,[2],4.59
CCN(CC)c1ccc2c(-c3ccc(S(=O)(=O)NCCCCCC4CCN(CCCC(=O)c5ccccc5C)CC4)cc3S(=O)(=O)[O-])c3ccc(=[N+](CC)CC)cc-3oc2c1,Activity,[3],26.5%
same,IC50,[4],0.3 µM
same,inhibition,[5],Dose-dependent effect
same,inhibition,[6],inactive
same,Ki,[7],1 µM
same,Kd,[8],0.794 µM
same,EC50,[9],25.1 µM
C#C[C@]1(O)CC[C@H]2[C@@H]3CC[C@H]4Cc5nc6nc7ccccc7n6cc5C[C@]4(C)[C@H]3CC[C@@]21C,pKx,[10],5.03
CCN(CC)c1ccc2c(-c3ccc(S(=O)(=O)O)cc3S(=O)(=O)[O-])c3ccc(=[N+](CC)CC)cc-3oc2c1,Ki,[7],> 1000 µM
same,Activity,[11],inactive
Cc1ccccc1C(=O)CCCN1CCC(CCCCCN)CC1,IC50,[4],3.7 µM
same,inhibition,[5],Dose-dependent effect
same,Ki,[1],1.29 µM
same,inhibition,[6],inactive
same,Ki,[7],1.95 µM
CCN(CC)c1ccc2c(-c3ccc(S(=O)(=O)[O-])cc3S(=O)(=O)NCCCCCC3CCN(CCCC(=O)c4ccccc4C)CC3)c3ccc(=[N+](CC)CC)cc-3oc2c1,Emax,[12],20%
Clc1ccc2c(c1)N=C(N1CCNCC1)c1ccccc1N2 [N-DESMETHYLCLOZAPINE],Ki,[7],0.0603 µM
same,pKx,[10],6.92
CCCCC1CCN(CCCC(=O)c2ccccc2C)CC1,inhibition,[13],inactive
same,Ki,[1],0.891 µM
same,EC50,[14],0.74 µM
same,EC50,[15],0.72 µM
same,Ki,[7],1.74 µM
same,EC50,[16],0.21 µM
same,EC50,[17],0.45 µM
same,inhibition,[18],inactive
same,inhibition,[19],inactive
